# From PubChem
# Shown are actives, neighbours in structure and some others; about 2.7% of the full set was active somewhere.
# S100A4 inh HTS: inhibitors of human S100A4 binding to myosin IIA peptide; P26447; S100A4/TAMRA-MyoIIA peptide fluorescence polarization; inhibition, % at 10.7 µM; 360,000 compounds, 0.14% hits;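 active means mean inhibition of at least 70% across replicates, with every replicate also reaching that level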
# Target sequence (P26447 whole entry, looked up): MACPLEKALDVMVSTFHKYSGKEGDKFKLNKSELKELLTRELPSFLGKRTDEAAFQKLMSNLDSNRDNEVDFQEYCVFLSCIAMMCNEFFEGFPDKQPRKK
#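 Material: S100A4 monomer (human). Medium: Calcium-containing HEPES buffer, pH 7.2. Probe or stimulus: labelled myosin peptide probe, 5 nM. Compound dosing: one concentration per compound. Timing: polarization read 5 min after assay mix addition, stable 5–60 min. Benchmarks: DMSO as neutral control, TFP as positive control.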
# FGF22 binding-1: shifts melting point of recombinant human FGF22 | Q9HCT0 | recombinant FGF22 thermal shift, SYPRO orange fluorescence; percent of sucrose octasulfate shift, DMSO zero | activity (Tm shift, normalised), % at 9.99 µM | 340,000 compounds, 1.5% hits | AID 651658;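 active means mean Tm shift, scaled 0 neutral to 100 positive control, at about 1.3% or above, every replicate too, limit read from the data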
# Target sequence (Q9HCT0 whole entry, looked up): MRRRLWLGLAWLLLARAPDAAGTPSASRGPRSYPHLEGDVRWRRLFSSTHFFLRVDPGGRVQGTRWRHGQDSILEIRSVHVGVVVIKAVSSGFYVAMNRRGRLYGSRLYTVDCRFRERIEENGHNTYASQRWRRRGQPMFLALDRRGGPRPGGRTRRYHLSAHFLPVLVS
# HIV Env fusion: blocks HIV Env-driven cell-cell fusion. HeLa-JRFL Env/CEM21 cell fusion, luciferase. AID 651610. 360,000 compounds, 1.1% hits. inhibition, % at 12.3 µM;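 active means mean replicate inhibition score of at least 50 and every replicate individually at or above 50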;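 further: 0% = plate neutral controls and 100% = maraviroc near 300 nM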
# E-sel inducer: induces E-selectin expression in human endothelial cells; P16581; HUVEC E-selectin immunofluorescence imaging; normalized: neutral wells 0, TNF-alpha wells 100; activation, % at 7.58 µM; 260,000 compounds, 0.37% hits; AID 686992;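 active means mean E-selectin-positive cell signal at least 10% of the positive control, reached in at least 60% of replicates, without over 20% cell loss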
#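 Assay system: HUVEC primary endothelial cells. Input: 3,000 HUVEC seeded per well. Doses: one compound dose added by pin transfer. Read-out basis: % PE-positive cells. Benchmarks: TNF-alpha high, DMSO low. Detection: immunofluorescence imaging. Buffer or medium: EGM-2, gelatin.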
# F508del corr: CFTR F508del correction in bronchial cells; CFBE cells, YFP halide quenching; stimulated with forskolin plus potentiator P3; % fluorescence drop versus neutral controls; activity (quench increase), % at 7.58 µM; 350,000 compounds, 0.36% hits;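 active means mean added fluorescence quench of at least 8% versus neutral control, with both replicates also reaching 8%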;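 further: cells transiently co-express mutant CFTR-F508del with the halide-sensitive YFP; corrector assay measuring rescue of mutant channel to the surface after 24 h compound exposure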
# FGF22 binding-2: binds human FGF22 shifting its melting temperature; shares compounds with FGF22 binding-1; recombinant FGF22 thermal shift, SYPRO orange fluorescence; thermal shift activity, °C (ΔTm) at 38 µM; 1,000 compounds, 2% hits; AID 720646;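 active means fitted rise in melting shift crosses a set limit at or below the top valid dose tested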
# TSA no protein: counter-screen for FGF22 binders: compound-only thermal shift, no protein | shares compounds with FGF22 binding-1 | compound-only SYPRO orange thermal shift counter-screen | AC50, µM (series often up to 38 µM) | 1,000 compounds, 2% hits;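 active means rising signal whose fitted curve reaches the 0.54 level within the top valid dose, showing a melting point, actives reach about 13 µM in these data; inactive means the rest, including activity in the opposite direction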; further: value is where the raw curve crosses a fixed level and not half-maximal
# Starred values were filed as active, the others as inactive; i = inactive; nt = no result shown; ! = a repeat was not active; [ ] = dose if it differs, or a comment.
SMILES,S100A4 inh HTS,FGF22 binding-1,HIV Env fusion,E-sel inducer,F508del corr,FGF22 binding-2,TSA no protein
C[C@H](CO)N1C[C@H](C)[C@H](CN(C)C(=O)Nc2ccc3c(c2)OCO3)Oc2ccc(NC(=O)C3CC3)cc2C1=O,0,1,-12[16.7 µM],0,-2,nt,nt
O=C(NCC[C@H]1CC[C@H](NC(=O)C2CC2)[C@H](CO)O1)c1cnccn1,2,0,-2[16.7 µM],0,0,nt,nt
CO[C@@H]1CN(C)C(=O)c2cc(NC(=O)NC(C)C)ccc2OC[C@@H](C)N(C)C[C@@H]1C,4,37*,nt,0,-2,-0.047,i
Cc1noc(C)c1NC(=O)N[C@@H]1C=C[C@H](CC(=O)Nc2ccccc2)O[C@H]1CO,-64,0,-2[16.7 µM],0,1,nt,nt
O=C(C[C@@H]1CC[C@H](NC(=O)c2ccc3c(c2)OCO3)[C@H](CO)O1)NCc1ccc(Oc2ccccc2)cc1,-1,16*,nt,0,0,0.34[42 µM],i
O=C(CSc1cccc[n+]1[O-])N1CCCCCC1,2,0,1,1,0,nt,nt
C[C@H](NC(=O)C[C@@H]1CC[C@@H](NC(=O)Nc2ccc3c(c2)OCO3)[C@@H](CO)O1)c1ccccc1,-7,6.9*,7[16.7 µM],1,0,0.068[42 µM],i
COc1cc(NC(=O)c2ccc3c(c2)OCCO3)ccc1NC(=O)c1cccs1,1,2.0*,-7,nt,1,-0.2,10µM*
CC(C)(C)[S@](=O)N1Cc2cc(C(=O)N[C@@H]3CCN(Cc4ccccc4)C3)nc(-c3cccc(-c4cccnc4)c3)c2[C@@H]1CCO,-8,2.1*,-2[16.7 µM],0,1,-0.1[42 µM],i
CCC(=O)N1[C@H](CO)[C@@H]2c3ccccc3N(C(=O)c3ccccc3F)C[C@@H]21,5,0,nt,0,1,nt,nt
N#C[C@@H]1[C@@H](c2ccc(-c3cccc(F)c3)cc2)[C@@H](CO)N1C(=O)NC1CCCCC1,-10,nt,nt,0,-4,nt,nt
CCOc1ccc(C(=O)OCC(=O)Nc2cc(C)on2)cc1OCC,nt,nt,-26,nt,nt,nt,nt
CCOC(=O)[C@@H](CCc1ccccc1)N[C@H](C)C(=O)N1[C@H](C(=O)O)C[C@@H]2CCC[C@@H]21,-2,0,nt,0,-2,nt,nt
COC(=O)[C@]1(Cc2ccccc2)N[C@H](CN(C)S(=O)(=O)c2ccc(C)cc2)[C@@H]2C(=O)N(Cc3ccccc3)C(=O)[C@@H]21,3,1.4*,1,nt,1,-0.13,i
C[C@H](CO)N1C[C@H](C)[C@H](CN(C)S(=O)(=O)c2ccc(F)cc2)OCc2cnnn2CCCC1=O,4,1.5*!,15,0,-3,-0.09[42 µM],i
COc1ccc(NC(=O)Nc2ccc3c(c2)CC(=O)N([C@H](C)CO)C[C@@H](C)[C@H](CN(C)CC2CCCCC2)O3)cc1,9,0,8[16.7 µM],0,1,nt,nt
